Assay outcomes deposited in PubChem by several laboratories.
VIM-2 inh: VIM-2 metallo-beta-lactamase inhibitors, primary screen, biochemical, epi-absorbance readout, Pseudomonas aeruginosa enzyme | actives 0.89% (n = 290,000) | inhibition, % at 5.6 µM | purified VIM-2, nitrocefin hydrolysis, epi-absorbance fluorescence | AID 1527, 2009;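 active means inhibition above the mean of all tested compounds plus 3 SD, cutoff set per screening run, cut at about 7.5% in these data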;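 further: red hydrolysis product quenches plate fluorescence so inhibitors raise well fluorescence; 0% = enzyme with DMSO and 100% = DMSO without enzyme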
RanGTP-Impb inh: inhibitors of RanGTP-importin-beta interaction, primary screen, biochemical, FRET, CFP-Ran, YFP-importin-beta, homogeneous | cell-free CFP-Ran/YFP-importin-beta FRET ratio | actives 1.1% (n = 300,000) | Ran GTPase (GTP-bound) - importin-beta complex | inhibition, % (no concentration beside the values) | AID 2216, 2009;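 active means more than half of the replicate wells show a fall in the fluorescence ratio signal beyond about 16%, limit read from the data, passing the limit was not always enough; inconclusive means exactly half of the replicate wells pass the set limit; inactive means fewer than half of replicates pass the limit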;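 further: 0% = DMSO wells and 100% = Ran loaded with GDP instead of GTP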
Runt-SMMHC FRET: inhibitors of RUNX1 Runt–CBFb-SMMHC binding, primary screen, biochemical, FRET, Cerulean-Runt, Venus-CBFb-SMMHC, uHTS | Runt-related transcription factor 1 (Homo sapiens) + Core-binding factor subunit beta … | inhibition, % at 20 µM | actives 0.74% (n = 220,000) | Cerulean-Runt/Venus-CBFb-SMMHC FRET ratio 530/480, 1 h | AID 1434, 2008;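 active means mean inhibition across duplicate retests at 20 µM reaching about 50%, limit read from the data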;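 further: 0% = DMSO wells and 100% = wells with excess untagged CBFb-SMMHC; inhibitors lower the FRET ratio by blocking Runt binding to CBFb-SMMHC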
Target sequence (Q01196 whole entry, looked up): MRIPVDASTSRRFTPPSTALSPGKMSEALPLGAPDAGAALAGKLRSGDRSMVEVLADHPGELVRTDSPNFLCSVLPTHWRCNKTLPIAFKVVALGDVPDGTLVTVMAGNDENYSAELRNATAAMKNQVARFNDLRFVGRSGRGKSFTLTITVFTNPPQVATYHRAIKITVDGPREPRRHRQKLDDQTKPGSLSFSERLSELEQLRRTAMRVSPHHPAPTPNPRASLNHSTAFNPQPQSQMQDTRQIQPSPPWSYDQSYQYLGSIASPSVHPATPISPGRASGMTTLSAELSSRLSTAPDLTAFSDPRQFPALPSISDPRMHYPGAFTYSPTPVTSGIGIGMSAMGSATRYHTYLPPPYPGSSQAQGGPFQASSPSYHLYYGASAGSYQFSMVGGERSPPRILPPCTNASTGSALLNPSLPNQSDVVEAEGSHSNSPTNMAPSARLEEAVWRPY
Target sequence (Q13951 whole entry, looked up): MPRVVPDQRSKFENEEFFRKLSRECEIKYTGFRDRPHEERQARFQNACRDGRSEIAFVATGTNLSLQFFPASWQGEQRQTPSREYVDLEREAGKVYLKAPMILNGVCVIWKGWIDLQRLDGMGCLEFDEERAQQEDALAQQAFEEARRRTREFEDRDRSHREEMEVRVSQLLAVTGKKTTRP
IMP-1 inh-1: IMP-1 metallo-beta-lactamase inhibitors, primary screen, biochemical, epi-absorbance readout, Pseudomonas aeruginosa enzyme; AID 1556, 2009; purified IMP-1, nitrocefin hydrolysis, epi-absorbance fluorescence; actives 0.45% (n = 290,000); metallo-beta-lactamase IMP-1 (Pseudomonas aeruginosa); inhibition, % at 5.6 µM;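 active means inhibition above the mean plus 3 SD of all compounds in the same screening run, cut at about 4.5% in these data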;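 further: 0% = IMP-1 with DMSO and 100% = DMSO wells lacking enzyme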
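System: purified IMP-1; amount: IMP-1 0.2 nM before substrate addition; compound: single dose, 5.6 µM; times: 25 °C, 15 min preincubation, 25 min reaction; signal: Epi-absorbance via hydrolysed-nitrocefin quenching of white-plate fluorescence, 480/530 nm, EDTA stop; benchmarks: DMSO with and without IMP-1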
Runt-CBFb FRET: inhibitors of RUNX1 Runt–CBFb binding, primary screen, biochemical, FRET, Cerulean-Runt, Venus-CBFb, uHTS; Runt-related transcription factor 1 (Homo sapiens) + Core-binding factor subunit beta …; Cerulean-Runt/Venus-CBFb FRET ratio 530/480, 1 h; inhibition, % at 20 µM; actives 0.46% (n = 220,000); AID 1496, 2009;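 active means inhibition over about 50% at 20 µM in the single-dose screen, limit read from the data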;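 further: 0% = DMSO wells and 100% = excess unlabeled CBFb competitor control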
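Schedule: protein complex preformed 1 h, compound exposure 1 h, room temperature, dark; test system: Cerulean-labeled Runt domain protein; amount: 100 nM per protein; buffer or medium: Tris 50 mM pH 7.5, KCl, K2SO4, 0.01% BSA; read-out: loss of energy transfer signal; detection: FRET fluorescence; controls: 5 µM unlabeled CBFb as full-inhibition high control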
IMP-1 inh-2: IMP-1 metallo-beta-lactamase inhibitors, confirmation, selectivity assay for selective VIM-2 inhibitor project, biochemical, epi-absorbance readout, triplicate; 1,300 tested, under 10 active; AID 1856, 2009; inhibition, % at 5.6 µM; shares compounds with VIM-2 inh; purified IMP-1, nitrocefin hydrolysis, epi-absorbance fluorescence; call rule not given here;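 further: 0% = enzyme with vehicle and 100% = vehicle without enzyme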
VIM-2 FRET inh: VIM-2 inhibitors in FRET format, confirmation, artefact control for selective VIM-2 inhibitor project, biochemical, epi-absorbance artifact exclusion | inhibition, % at 5.6 µM | shares compounds with VIM-2 inh | actives 23% (n = 1,300) | AID 1857, 2009 | purified VIM-2, CCF2 FRET substrate hydrolysis;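 active means inhibition above the mean of all tested compounds plus 3 SD, cut at about 19% in these data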;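 further: 0% = VIM-2 plus DMSO and 100% = no enzyme wells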
TEM-1 counter: TEM-1 serine beta-lactamase inhibitors, counter-screen for VIM-2 inhibitor project, biochemical, epi-absorbance, HTS | shares compounds with VIM-2 inh | Purified TEM-1, nitrocefin hydrolysis, epi-absorbance fluorescence | inhibition, % at 5.6 µM | actives 3% (n = 1,300) | AID 1866, 2009;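 active means inhibition above that campaign's mean inhibition plus 3 SD, cut at about 0.46% in these data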;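 further: 0% = TEM-1 with DMSO and 100% = TEM-1 with 100 µM potassium clavulanate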
VIM-2 confirm 2: VIM-2 metallo-beta-lactamase inhibitors, confirmation, biochemical, epi-absorbance, hits shared with IMP-1 screen | shares compounds with VIM-2 inh | purified VIM-2, nitrocefin hydrolysis | inhibition, % at 5.6 µM | actives 96% (n = 1,300);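 active means inhibition of the VIM-2 beta-lactamase enzyme above about 11% from the earlier first-round screen, limit read from the data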;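 further: 0% = VIM-2 with DMSO and 100% = buffer wells without enzyme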
* marks the source's active call; other numbers are inactive results; u = inconclusive; x = no result shown. Shown are actives, neighbours in structure and some others; about 2.6% of the full set was active somewhere.

SMILES	VIM-2 inh	RanGTP-Impb inh	Runt-SMMHC FRET	IMP-1 inh-1	Runt-CBFb FRET	IMP-1 inh-2	VIM-2 FRET inh	TEM-1 counter	VIM-2 confirm 2
Cn1cnnc1SCCNS(=O)(=O)c1cccc([N+](=O)[O-])c1	0.1	4.8	x	-1.5	x	x	x	x	x
O=C1c2cccc3c(N4CCCCC4)ccc(c23)C(=O)N1CCO	12.8*	-304.7	-292.8	0.7	-231.6	0.1	2.3	-4.8	25.3*
O=C1C([N+](=O)[O-])=C(O)c2cccc3cccc1c23	2.8	-2.2	x	-0.4	x	x	x	x	x
CCn1c(-c2nn(-c3ccccc3)ccc2=O)n[nH]c1=S	17.9*	-3.0	1.2	-1.1	8.1	-2.6	34.1*	-5.6	22.8*
O=C(COc1cc2oc(=O)c3c(c2cc1Cl)CCC3)NCC(O)c1ccccc1 (stereo not given)	13.9*	0.7	x	-2.5	x	-2.2	2.4	-5.5	26.2*
COc1cc(/C=C2\C(=N)N3N=C(S(C)(=O)=O)SC3=NC2=O)ccc1OC(=O)c1ccco1	-2.3	0.0	x	-3.6	x	x	x	x	x
O=C(COc1cc2oc(=O)c3c(c2cc1Cl)CCC3)NCCN1CCOCC1	23.2*	4.0	x	0.8	x	-1.9	-0.5	-5.7	29.7*
Clc1ccccc1-c1nn2c(-c3ccncc3)nnc2s1	22.4*	-5.3	4.3	-3.0	23.5	-3.8	0.3	-7.8	54.8*
C=CCn1c(=O)n2ncnc2c2c3c(sc21)CCCC3	14.6*	-2.1	1.1	-1.3	-1.7	-2.8	4.6	-5.8	38.8*
O=C(COc1ccc2c3c(c(=O)oc2c1)CCC3)NC1CCN(Cc2ccccc2)CC1	27.9*	4.2	x	-1.4	x	-1.1	4.2	0.7*	39.0*
Cc1cccc(-c2nc(S(=O)(=O)c3ccc(F)cc3)c(NCCCN3CCOCC3)o2)c1	1.1	2.8	x	-2.4	x	x	x	x	x
Cc1ccc(-c2nn3c(C)nnc3c3ccccc23)cc1S(=O)(=O)N(C)CCO	21.0*	7.1	0.3	-3.4	-0.1	-4.9	1.5	-6.2	32.4*
COCCCNc1c2c3c(cccc3[nH]c1=O)C(=O)c1ccccc1-2	34.4*	x	-71.4	-3.1	-3.4	72.9*	4.4	137.4*	87.4*
CCN1CCN(CCNC(=O)c2cc(Cl)c(NC(=O)C3=C(C)OCCS3)cc2OC)CC1	23.8*	2.9	x	-3.3	x	-2.5	3.8	-9.6	33.1*
O=C1S/C(=C\C=C\c2ccco2)C(=O)N1c1ccccc1	-1.9	-2.5	-19.3	2.6	4.6	x	x	x	x
Cc1c(C)c2cc(Cl)c(OCC(=O)NCCCn3ccnc3)cc2oc1=O	27.9*	-0.3	x	-0.8	x	-3.5	-11.2	-2.5	37.7*
Cc1ccc(NC(=O)N2CCCc3ccccc32)cc1C	-2.2	3.9	x	-2.6	x	x	x	x	x
O=C(O)C(C(=O)O)=C1C2CC3CC(C2)CC1C3	38.5*	-3.0	2.1	-2.6	1.1	-0.7	63.7*	-3.2	48.3*
COc1ccc(S(=O)(=O)N2CCCOC2CNC(=O)C(=O)NCc2ccccc2F)cc1C (stereo not given)	-0.8	-0.1	x	-3.8	x	x	x	x	x
